Screens: PubChem BioAssay, The Scripps Research Institute Molecular Screening Center
PAFAH1B3 inh: PAFAH1B3 enzyme inhibitors, primary screen, biochemical, fluorescence polarization, human; Platelet-activating factor acetylhydrolase IB subunit alpha1 (Homo sapiens), Q15102; recombinant PAFAH1B3, FP-rhodamine probe; inhibition, % at 3.39 µM; 0.28% of 340,000 active; AID 492972, 2010;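 active means inhibition above the screen-wide average of all tested compounds plus 3 SD, cut at about 25% in these data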;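 further: 0% = enzyme with DMSO only and 100% = wells lacking PAFAH1B3 protein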
PAFAH2 inh: PAFAH2 enzyme inhibitors, primary screen, biochemical, fluorescence polarization, human; Platelet-activating factor acetylhydrolase 2, cytoplasmic (Homo sapiens), Q99487; recombinant PAFAH2, FP-rhodamine activity probe; inhibition, % at 3.39 µM; 0.99% of 340,000 active;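 active means inhibition above the mean over all tested compounds plus 3 SD, cut at about 30% in these data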;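 further: inhibitors block probe labeling of enzyme so polarization drops; 0% = enzyme with DMSO and 100% = wells lacking PAFAH2 protein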
ARFGAP1 inh: inhibitors of rat ARFGAP1 GAP activity, primary screen, biochemical, fluorescence polarization, GDP tracer; ADP-ribosylation factor GTPase-activating protein 1 (Rattus norvegicus), Q62848; Arfgap1-stimulated ARF1 GTP hydrolysis, GDP FP detection; inhibition, % at 16.5 µM; 0.26% of 360,000 active;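 active means inhibition above a per-plate limit, mean inhibition of low control wells plus 3 SD, cut at about 25% in these data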;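 further: 0% = DMSO wells with enzyme and 100% = wells lacking Arfgap1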
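Replicates: Single well per compound | Assay system: Truncated rat Arfgap1 GAP domain | Control set: No-Arfgap1 wells (100%) versus DMSO full-reaction wells (0%) | Times: Enzyme reaction 120 min at 25 °C after 20 min preincubation | Reagent: Human ARF1(Δ1-17)-GTP substrate | Measured by: Tracer-displacement fluorescence polarization with EDTA stop, 620/688 nm | Measure: Percent inhibition of Arfgap1-stimulated GTP hydrolysis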
ASAP1 inh: inhibitors of human ASAP1 ArfGAP activity, primary screen, biochemical, fluorescence polarization. Arf-GAP with SH3 domain, ANK repeat and PH domain-containing protein 1 (Homo sapiens), …. ASAP1-stimulated ARF1 GTP hydrolysis, GDP FP detection. inhibition, % at 16.5 µM. 0.19% of 360,000 active; in the data active means inhibition above about 25%;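 further: 0% = vehicle with enzyme and substrate and 100% = no enzyme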
Target sequence (Q9ULH1 325-724 limits assumed): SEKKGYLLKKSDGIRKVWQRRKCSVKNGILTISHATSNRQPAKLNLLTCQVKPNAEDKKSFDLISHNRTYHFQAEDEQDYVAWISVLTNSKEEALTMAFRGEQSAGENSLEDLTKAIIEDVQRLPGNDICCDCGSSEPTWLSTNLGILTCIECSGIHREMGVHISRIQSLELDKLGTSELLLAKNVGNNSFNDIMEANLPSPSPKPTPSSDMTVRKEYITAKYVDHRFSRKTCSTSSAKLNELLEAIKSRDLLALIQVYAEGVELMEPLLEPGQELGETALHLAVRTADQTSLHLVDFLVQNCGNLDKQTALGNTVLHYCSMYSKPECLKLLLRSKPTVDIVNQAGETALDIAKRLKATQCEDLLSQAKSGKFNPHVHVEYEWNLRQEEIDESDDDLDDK
pPAFAH inh: pPAFAH enzyme inhibitors, primary screen, biochemical, fluorescence polarization, human; Platelet-activating factor acetylhydrolase (Homo sapiens), Q13093; recombinant pPAFAH, FP-rhodamine probe fluorescence polarization; inhibition, % at 3.39 µM; 1.5% of 330,000 active;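 active means inhibition above the mean inhibition across the screen plus 3 SD, cut at about 25% in these data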;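 further: inhibitors block binding of the rhodamine activity-based probe so polarization drops; 0% = enzyme with DMSO and 100% = wells lacking pPAFAH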
PAFAH1B2 FP inh: PAFAH1B2 enzyme inhibitors, primary screen, biochemical, fluorescence polarization, human. recombinant PAFAH1B2, FP-rhodamine activity probe. inhibition, % at 3.39 µM. 1.2% of 340,000 active. AID 492953, 2010;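 active means inhibition above the mean of all tested compounds plus 3 SD, cut at about 24% in these data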;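 further: 0% = enzyme with DMSO and 100% = wells lacking PAFAH1B2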
Target sequence (P68402 whole entry, looked up): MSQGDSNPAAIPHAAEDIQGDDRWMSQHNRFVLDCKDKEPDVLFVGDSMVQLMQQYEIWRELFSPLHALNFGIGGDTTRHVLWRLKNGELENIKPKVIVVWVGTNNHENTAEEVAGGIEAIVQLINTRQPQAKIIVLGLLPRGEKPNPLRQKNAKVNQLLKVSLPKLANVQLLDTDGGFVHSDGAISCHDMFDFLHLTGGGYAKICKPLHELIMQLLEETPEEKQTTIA
pPAFAH FP conf: pPAFAH (PLA2G7) enzyme inhibitors, confirmation, biochemical, fluorescence polarization, human | shares compounds with pPAFAH inh | recombinant pPAFAH, FP-Rh probe fluorescence polarization | AID 463230, 2010 | 72% of 2,300 active | inhibition, % at 3.39 µM;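 active means mean inhibition of the triplicate above the hit cutoff set for the earlier primary screen, cut at about 25% in these data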;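 further: 0% = enzyme with DMSO and 100% = wells lacking pPAFAH enzyme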
Active calls of the source: *; / = not tested or not shown. Hits are enriched below; roughly 2.7% of the tested compounds scored in any of these assays.

SMILES	PAFAH1B3 inh	PAFAH2 inh	ARFGAP1 inh	ASAP1 inh	pPAFAH inh	PAFAH1B2 FP inh	pPAFAH FP conf
COc1ccc(-n2c(/C=C/c3ccc(O)c(O)c3)nc3ccccc3c2=O)cc1	4	5	13	10	37*	-2	46*
COc1ccc(CN2C(=O)CC(=O)NC2=O)cc1	1	-4	10	-12	-2	5	/
CC[C@]12CCN(CC3(O)CC3)C(Cc3ccc(O)cc31)C2(C)C	/	/	10	10	/	/	/
CN(C)C(=O)Oc1noc2cc(Cl)ccc12	2	41*	-1	-1	43*	0	52*
CNc1ccc2oc(C[C@H]3O[C@@]4(CC[C@H]3C)O[C@H]([C@H](C)C(=O)c3ccc[nH]3)[C@H](C)C[C@H]4C)nc2c1C(=O)O	10	-1	10	-5	38*	4	8
CS(=O)(=O)c1ccc(C2=C(CNC(=O)c3ccncc3)[C@H]3CC[C@@H](C2)N3Cc2ccco2)cc1	/	/	2	10	/	/	/
Cc1cc(C)cc(N2C(=O)NC(=O)/C(=C/c3cccn3-c3ccc(Cl)cc3)C2=O)c1	4	42*	-15	-9	10	48*	/
COc1ccc2nc3oc(C(=O)N4CCC5(CC4)OCCO5)cc3cc2c1	7	4	5	-6	44*	2	36*
Cc1cccc(N2C(=O)NC(=O)/C(=C\c3cccn3-c3ccc(Cl)cc3)C2=O)c1	8	54*	-7	-16	12	74*	/
C=CC(C)C(C(=O)c1ccccc1)N(C)C (stereo not drawn)	2	0	13	1	-8	4	/
CNc1ccc2nc3ccccc3[n+](C)c2c1	100*	108*	8	-1	88*	99*	81*
O=[N+]([O-])c1ccc(O)c([N+](=O)[O-])c1	8	1	3	4	2	7	/
CCOC(=O)CC(NC(=O)C(Cc1ccc(N(CCCl)CCCl)cc1)NC(C)=O)C(=O)OCC (stereo not drawn)	8	0	-10	2	-3	11	/
CC[C@H](C)/C=C(C)/C=C/C1=CC2=C(Cl)C(=O)[C@@](C)(OC(C)=O)C(=O)C2=CO1	12	45*	/	/	79*	16	79*
COc1cc(/C=C2\C(=O)NC(=O)N(c3ccccc3)C2=O)c([N+](=O)[O-])cc1OC	5	7	0	-1	/	3	/
CCC(C)N1C(=O)/C(=C\c2ccc(N3CCCCCC3)cc2)C(=O)NC1=S (stereo not drawn)	-28	0	6	-7	4	-9	/
CN(C)C1C(=O)C(C(N)=O)=C(O)C2(O)C(=O)C3=C(O)c4c(O)cccc4C(C)(O)C3C(O)C12 (stereo not drawn)	26*	26	-12	-4	73*	10	7
COc1cccc(C2CC3C(=O)C=CC2N3Cc2ccccc2)c1 (stereo not drawn)	4	3	-3	0	-3	2	/
Fc1ccc2nc(-c3ccc(CN4CCC(n5nnc6ccccc65)CC4)cc3)c(-c3ccccc3)nc2c1	/	/	0	-16	/	/	/
COc1cc(/C=C/c2nc3ccccc3c(=O)n2-c2ccc(O)cc2)ccc1O	6	3	4	18	6	6	/
Clc1cc(Cl)cc(NC2=NCCS2)c1	10	9	4	5	3	11	/
CCN(CC)c1ccc(N=Cc2c(O)n(CCc3ccc(OC)c(OC)c3)c(=O)[nH]c2=O)cc1	-1	3	-8	0	19	1	/
CCN(CC)c1ccc(N=Cc2c(O)n(-c3cc(OC)ccc3OC)c(=O)[nH]c2=O)cc1	0	-7	2	6	38*	7	8
CC(=O)NC(Cc1ccc(N(CCCl)CCCl)cc1)C(=O)NC(C(=O)O)C(C)C (stereo not drawn)	-3	1	3	8	0	25*	/
O=C1CC(=O)N(Cc2ccccc2)C(=S)N1	-2	3	-2	19	2	31*	/
SMILES	PAFAH1B3 inh	PAFAH2 inh	ARFGAP1 inh	ASAP1 inh	pPAFAH inh	PAFAH1B2 FP inh	pPAFAH FP conf
c1ccc2c(c1)Sc1ccccc1N2CC1CN2CCC1CC2 (stereo not drawn)	14	7	-5	-1	2	2	/
CN(C)C(=O)Oc1c(Cl)cc(Cl)c2cccnc12	5	0	-7	-7	6	2	/
O=[N+]([O-])c1cc(O)c(O)c([N+](=O)[O-])c1	16	37*	9	9	37*	16	70*
O=C1NC(=O)C(=Cc2ccc(-c3ccc(F)cc3O)o2)C(=O)N1	-3	13	2	0	1	32*	/
Cc1ccc(CS(=O)(=O)Cc2ccc(C(=O)N3CCC4(CC3)OCCO4)o2)cc1	2	12	-5	3	40*	3	32*
O=C(N/N=C/c1c(O)n(CCC2=CCCCC2)c(=S)[nH]c1=O)c1ccccc1	15	-1	3	-11	52*	29*	42*
O=C(COC(=O)Cc1ccccc1)Nc1cc(S(=O)(=O)N2CCOCC2)ccc1N1CCCC1	2	9	10	-4	39*	4	39*
Brc1ccc2c(c1)-n1nncc1CNC2	/	/	4	2	/	/	/
N#Cc1ccccc1Cn1cc(C(=O)c2cccs2)c2ccccc21	2	-4	4	-5	72*	-3	75*
COC(=O)N1Cc2ccccc2-n2nncc2C1	/	/	6	7	/	/	/
COC(=O)C1=C(c2ccc(Cl)c(C(F)(F)F)c2)C[C@@H]2CC[C@H]1N2C(=O)NCc1ccco1	7	6	0	-9	5	0	/
CC1CN2C(=O)C1(c1ccccc1)C(=O)NC2=S (stereo not drawn)	/	/	8	2	/	/	/
N#Cc1ccccc1Cn1cc(C(=O)c2ccccc2F)c2ccccc21	5	-2	11	-4	72*	-6	79*
CC(C)(C)c1ccc(C(=O)C2CCCN(C3CCC3)C2)cc1 (stereo not drawn)	9	1	-8	13	3	10	/
O=C(O)C1C(C(=O)O)C2(Cl)C(Cl)=C(Cl)C1(Cl)C2(Cl)Cl (stereo not drawn)	4	28	8	-18	-2	6	/
Cc1cccc(N2C(=O)NC(=O)/C(=C\C=C\c3ccco3)C2=O)c1	-2	18	10	11	16	12	/
